Laboratory results from the array DNA melting data of Ke et al. (doi:10.1101/2024.01.08.574731).

Experiments:
[1] = folding enthalpy; higher = less favourable; fluorescence melt of hairpins on a sequencing array, two-state fit; conditions: sodium 0.088 M
Method in brief: (§1)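 Cy3 signals were normalised both to pre-quench Cy3 and to control constructs. They came from library hairpins carrying annealed Cy3 and quencher oligos on a sequenced MiSeq flow cell, imaged in 50 mM Na-HEPES pH 8.0, 25 mM NaCl, in 2.5 °C steps up to 60 °C. Bootstrapped two-state fits gave melting temperature and folding enthalpy, and four replicates were combined by inverse variance. Fitted temperatures were then raised by 9.35 °C to match UV melts.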

[2] = melting temperature; fluorescence melt of hairpins on a sequencing array, two-state fit, raised by 9.35 °C to match UV melts; conditions: sodium 0.088 M
Method in brief: as §1

For GCATGGCGAAAGCAGTGC (((..((....))..))), the folding enthalpy [1] was -19.7 kcal/mol and the Tm [2] was 56.5 °C.

In the case of GACTGGGGAAACCCAGCC (.(((((....))))).), the folding enthalpy [1] is reported as -15.4 kcal/mol and the Tm [2] is reported as 44.7 °C.

In the case of GATCTCACTTGAGATC ((((((....)))))), the folding enthalpy [1] is reported as -39 kcal/mol and the Tm [2] is reported as 54.1 °C.

GCACGCGAAAGCGGTTGC ((((((....)))..))) showed a folding enthalpy [1] of -13.3 kcal/mol and a Tm [2] of 49.5 °C.

GCGATCGAAAGATTGCGC ((((((....)))..))) showed a folding enthalpy [1] of -39.6 kcal/mol and a Tm [2] of 57.2 °C.

In the case of GATCAGGGCGCTGATC ((((((....)))))), the folding enthalpy [1] is reported as -47.4 kcal/mol and the Tm [2] is reported as 55.4 °C.

GCTCCCGAAAGGGTGAGC ((((((....)))..))) showed a folding enthalpy [1] of -16.7 kcal/mol and a Tm [2] of 48.8 °C.

GCGGCTGGAAACAGCCAC (.(((((....))))).) gave a folding enthalpy [1] of -11.8 kcal/mol and a Tm [2] of 51.8 °C.

GCGCCCGAAAGGGATCGC ((((((....)))..))) gave a folding enthalpy [1] of -20.4 kcal/mol and a Tm [2] of 51.8 °C.

GAGAAAGGAAACTTTCTC (((((((....))))))) showed a folding enthalpy [1] of -39.2 kcal/mol and a Tm [2] of 50.8 °C.

Work on GGTTTGCGAAAGCACACC (((.(((....))).))) yielded a folding enthalpy [1] of -28.2 kcal/mol and a Tm [2] of 51.7 °C.

For GGTGCCGAAAGGCCGACC ((((((....)))..))), the folding enthalpy [1] was -14.1 kcal/mol and the Tm [2] was 41.9 °C.

With GTGTGAGGAAACTTACGC (.((.((....)).)).) the folding enthalpy [1] was -17.7 kcal/mol and the Tm [2] was 33.7 °C.

With GGTTTGGGAAACCAGACC (((.(((....))).))) the folding enthalpy [1] was -33.1 kcal/mol and the Tm [2] was 47.8 °C.

GTGTGAGGAAACTTGCAC (((..((....))..))) gave a folding enthalpy [1] of -28 kcal/mol and a Tm [2] of 35.1 °C.

GCCTATCGAAAGATCGGC (((.(((....))).))) showed a folding enthalpy [1] of -41.7 kcal/mol and a Tm [2] of 49 °C.

In the case of GCATGTGGAAACACACGC ((.((((....)))).)), the folding enthalpy [1] is reported as -25.8 kcal/mol and the Tm [2] is reported as 46 °C.

With GTTGGCGAAAGCCATAAC ((((((....)))..))) the folding enthalpy [1] was -10.2 kcal/mol and the Tm [2] was 35.7 °C.

Work on GCTCAGCGAAAGCCGCGC ((.(.((....)).).)) yielded a folding enthalpy [1] of -17.8 kcal/mol and a Tm [2] of 42 °C.

For GCTATGCGAAAGCATCGC ((.((((....)))).)), the folding enthalpy [1] was -22.5 kcal/mol and the Tm [2] was 55.3 °C.

GCTCTGCGAAAGCACGGC ((..(((....)))..)) gave a folding enthalpy [1] of -14.6 kcal/mol and a Tm [2] of 39.7 °C.

GTTAGCGAAAGCTCTAAC ((((((....)))..))) showed a folding enthalpy [1] of -8.83 kcal/mol and a Tm [2] of 25.6 °C.

In the case of GAAACGGGAAACCGCTTC (((.(((....))).))), the folding enthalpy [1] is reported as -24.2 kcal/mol and the Tm [2] is reported as 40.4 °C.

Work on GGTTGGCGAAAGCCACC (((.(((....)))))) yielded a folding enthalpy [1] of -16.5 kcal/mol and a Tm [2] of 57.7 °C.

Work on GATCTAGCGTAGATC ((((((...)))))) yielded a folding enthalpy [1] of -29.1 kcal/mol and a Tm [2] of 37.7 °C.

For GCGAAACGAAAGTTCCGC (((.(((....))).))), the folding enthalpy [1] was -38.2 kcal/mol and the Tm [2] was 52.5 °C.

GCACGGCGAAAGCTATGC (((..((....))..))) gave a folding enthalpy [1] of -19.9 kcal/mol and a Tm [2] of 42.1 °C.

In the case of GCAGGTGGAAACACCCAC (..((((....))))..), the folding enthalpy [1] is reported as -10.6 kcal/mol and the Tm [2] is reported as 32.1 °C.

Sequence GTGTAGCGAAAGCTCCAC (((.(((....))).))) has a folding enthalpy [1] of -31.7 kcal/mol and a Tm [2] of 48 °C.

In the case of GCCGAGCGAAAGCTCTGC ((.((((....)))).)), the folding enthalpy [1] is reported as -28.5 kcal/mol and the Tm [2] is reported as 58.7 °C.

In the case of GCGTAGCGAAAGCGCCGC (((..((....))..))), the folding enthalpy [1] is reported as -15.9 kcal/mol and the Tm [2] is reported as 59.7 °C.

In the case of GTGGGCGAAAGCCACAC ((((((....))).))), the folding enthalpy [1] is reported as -14.4 kcal/mol and the Tm [2] is reported as 59.9 °C.

For GATCTGCCTCAGATC ((((((...)))))), the folding enthalpy [1] was -29.1 kcal/mol and the Tm [2] was 48.7 °C.

Work on GATCGGGCCCCGATC ((((((...)))))) yielded a folding enthalpy [1] of -44.1 kcal/mol and a Tm [2] of 57.5 °C.

GTTGCCGGAAACGGCAGC (.(((((....))))).) showed a folding enthalpy [1] of -14.4 kcal/mol and a Tm [2] of 57.5 °C.

In the case of GAAATAGGAAACTATTTC (((((((....))))))), the folding enthalpy [1] is reported as -44.1 kcal/mol and the Tm [2] is reported as 46.4 °C.

In the case of GCTTATGGAAACATGAGC (((.(((....))).))), the folding enthalpy [1] is reported as -33.5 kcal/mol and the Tm [2] is reported as 45.6 °C.

With GTGTATGGAAACACACAC ((((.((....)).)))) the folding enthalpy [1] was -26.1 kcal/mol and the Tm [2] was 38.1 °C.
